# Compound activity (PubChem)
# A3A deaminase = human APOBEC3A DNA deaminase inhibition; P31941; recombinant A3A, FAM/TAMRA ssDNA deamination fluorescence; inhibition, % at 20 µM; hit rate 0.41% among 330,000;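 active means at least 40% inhibition at 20 µM here, with at most 30% in a related deaminase screen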
# Target sequence (P31941 whole entry, looked up): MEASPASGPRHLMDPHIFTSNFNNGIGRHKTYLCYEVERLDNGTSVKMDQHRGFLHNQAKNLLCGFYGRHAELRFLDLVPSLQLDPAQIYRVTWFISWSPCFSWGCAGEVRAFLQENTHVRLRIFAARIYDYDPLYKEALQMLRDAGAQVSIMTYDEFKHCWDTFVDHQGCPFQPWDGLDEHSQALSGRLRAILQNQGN
# PolyA inh = yeast polyadenylation inhibition; activity score, % at 12 µM; hit rate 0.02% among 300,000; AID 1875; S. cerevisiae SKY197-pL101 polyadenylation reporter, beta-gal luminescence; efflux-impaired pdr1/pdr3 knockout yeast; score 100 = 6 SD above DMSO;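 active means lowest replicate activity score at least 50, where 100 means six control SD above control mean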;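 further: yeast exposed to compound for 9 h at 30 °C; higher score means more reporter readthrough which indicates perturbed polyadenylation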
# Arrestin-AP2 inh = human beta-arrestin and AP2 interaction inhibition | AID 504490 | FITC-arrestin peptide / GST-AP2 beads, flow cytometry; AP2 beta2 appendage carries R879A mutation | hit rate 0.31% among 340,000 | inhibition, % at 10 µM;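 active means inhibition above a set limit, near 3 SD of compounds lacking own fluorescence, cut at about 54% in these data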
#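 system = GST-tagged AP2 beta2-adaptin appendage (R879A) on 4 µm glutathione beads | reagent = FITC-labelled arrestin peptide probe, 50 nM final | schedule = compound with beads 12 min RT, then probe 1 h RT | signal = HyperCyt-sampled flow cytometry, FL1 channel, ex 488/em 535 nm | read-out = percent response from loss of bead-bound FITC fluorescence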
# AHR activator = human AHR activation | AHR-responsive luciferase reporter cells, luminescence | activation, % at 5 µM | hit rate 2.5% among 320,000 | AID 2796; in the data active means activation above about 47%
# APOBEC3G inh = inhibitors of human APOBEC3G DNA deaminase. recombinant A3G, ssDNA deamination FAM/TAMRA fluorescence. inhibition, % at 20 µM. hit rate 0.28% among 330,000. AID 493012;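 active means inhibition of at least 40% at 20 µM, with no more than 30% in the related APOBEC3A deaminase screen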
# UCH37 DUB inh = blocks the human deubiquitinase UCH37. hit rate 0.33% among 330,000. purified proteasome/UCH37, Ub-AMC cleavage fluorescence. Q9Y5K5. inhibition, % (concentration not given with the values). AID 588478;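 active means mean inhibition over replicate wells above about 20%, limit read from the data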
#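 Schedule: 30 min plus 25 min, room temperature / Material: human UCH37 within purified proteasomes / Technique: AMC fluorescence intensity at 355/460 nm / Buffer or medium: pH 7.4 Tris-HCl (50 mM) with ovalbumin, ATP-MgCl2, DTT / Controls: wells without proteasome as full block, compound-free enzyme plus substrate as uninhibited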
# AHR act cf = confirmation of human aryl hydrocarbon receptor activators. shares compounds with AHR activator. human cells, AHR-responsive luciferase reporter, luminescence. activation, % at 9 µM. hit rate 87% among 2,300. AID 2845; in the data active means activation above about 49%;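 further: HepG2 hepatoma cells carrying a DRE-driven firefly luciferase reporter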
# PXR counter = counter-screen for AHR activators: human PXR activators; cell-based PXR reporter, luciferase luminescence; hit rate 88% among 2,300; shares compounds with AHR activator; activation, % at 11.6 µM; in the data active means activation above about 11%;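 further: human hepatoma DPX-2 cells expressing full-length human PXR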
# Numbers stand for hits; 0 = inactive; - = not tested or not shown. Hits are enriched below; roughly 3.4% of the tested compounds scored in any of these assays.
SMILES,A3A deaminase,PolyA inh,Arrestin-AP2 inh,AHR activator,APOBEC3G inh,UCH37 DUB inh,AHR act cf,PXR counter
COc1cccc(C(=O)O/N=C(\N)c2ccc([N+](=O)[O-])cc2)c1,0,0,0,79,0,0,75,-
O=C(COc1ccc2ccccc2c1)NN=Cc1ccccn1,-,-,-,-,-,0,-,-
CNC(=O)c1[nH]cnc1C(=O)Nc1ccc(Cl)cc1,0,0,0,121.3,0,0,172.1,34.9
COc1ccc(CNc2ccncc2)c(OC)c1OC,-,-,0,-,-,-,-,-
O=C(Cn1c(NCCCO)nc2ccccc21)c1ccc(Cl)cc1Cl,0,0,0,120.3,0,0,121.9,20.2
CCCCc1cc(=O)oc2cc(C)cc(OC(C)C(=O)NCc3ccccn3)c12 (stereo unspecified),0,0,0,0,0,0,-,-
Cc1cc(C)n2cc(-c3ccc(Cl)cc3)c(C(=O)O)c2n1,0,0,0,96,0,0,106,-
Cc1ccnc2nc(C(=O)OCC(=O)Nc3ccccc3C(C)(C)C)nn12,0,-,0,0,0,0,-,-
NCCSc1c(-c2ccccc2)[nH]c2ccccc12,0,0,0,0,0,0,-,-
O=C(NN=C/C=C/c1ccco1)c1cccc([N+](=O)[O-])c1,-,-,-,-,-,0,-,-
C=CCNC(=S)NN=Cc1ccc(OCc2ccccc2Cl)cc1,-,-,-,-,-,0,-,-
CCNC(=S)NN=Cc1cc(Br)cc(Br)c1OC,-,-,-,-,-,0,-,-
Cc1ccc(-c2nc(SCC(=O)NCC3CCCO3)c(-c3ccc(Cl)cc3)[nH]2)cc1 (stereo unspecified),0,0,0,86.5,0,0,73.1,73.2
CC(=NNC(=O)CNC(=O)Cc1ccccc1)c1ccc(Cl)cc1,-,-,-,-,-,0,-,-
O=C(NN=C/C=C/c1ccco1)c1cncc(Br)c1,-,-,-,-,-,0,-,-
O=C(Nc1cccc(S(=O)(=O)N2CCCC2)c1)c1cc(S(=O)(=O)N2CCOCC2)ccc1F,0,0,0,0,0,0,-,-
COc1cccc(-c2noc(-c3cccnc3)n2)c1,0,0,0,85.0,0,0,133.9,0
Cc1cccc(NC(=O)NNS(=O)(=O)c2ccc(F)cc2)c1,0,0,0,0,0,0,-,-
O=C(Nc1ccc(Br)cc1)C1OCCc2ccccc21 (stereo unspecified),0,0,0,103,0,0,107,116
CC(=O)ON=C(c1nonc1N)N1CCN(c2ccc([N+](=O)[O-])cc2Cl)CC1,-,-,-,-,-,0,-,-
CCC(Cc1ccccc1)=NNC(=O)c1cccc(Br)c1,-,-,-,-,-,0,-,-
COc1ccc(-c2[nH]ncc2C=NNC(=O)c2ccncc2)c(OC)c1,-,-,-,-,-,0,-,-
Cc1cc2c(C)nc(-c3ccccc3)nc2o1,0,0,0,116.4,0,0,159.5,39.4
O=[N+]([O-])c1ccc(Oc2ccc(C=NO)cc2)nc1,-,-,-,-,-,0,-,-
Cc1cccc(NC2=C/C(=N/S(=O)(=O)c3cccs3)c3ccccc3C2=O)c1,-,-,-,0,-,-,-,-
SMILES,A3A deaminase,PolyA inh,Arrestin-AP2 inh,AHR activator,APOBEC3G inh,UCH37 DUB inh,AHR act cf,PXR counter
COc1ccccc1-n1c(SCC(=O)Nc2ccc(NC(C)=O)cc2)nc2c([nH]c3ccccc32)c1=O,0,0,0,81,0,0,100,119
COc1cccc(NC(=S)Nc2cccc3ccccc23)c1,0,0,0,88,0,0,0,105
Cc1ccc(-c2nc3ncccc3o2)cc1NC(=O)C(C)(C)C,0,0,0,91.1,0,0,90.8,31.9
N/C(=N\OC(=O)c1ccccc1[N+](=O)[O-])c1cccnc1,0,0,0,138.4,0,-,75.5,28.9
[O-][n+]1c2ccccc2c2n1CCN=C2c1ccc(Cl)cc1,0,0,0,102,0,0,115,12
CCOc1ccccc1C(=O)Nc1nnc(CC)s1,0,0,0,96.3,0,0,69.8,22.2
CC1(C)CC(=NO)c2cc3c(nc2C1)CCCC3,-,-,-,-,-,0,-,-
COc1cccc(-c2noc(-c3ccc(Br)o3)n2)c1,0,-,0,83.7,0,-,87.7,0
COC(=O)Nc1nnc(-c2ccccc2OC)s1,0,0,0,107.0,0,0,139.6,16.8
